≈ marks a conversion by molar mass, not a printed value.
What was measured:
Format in all cases: functional
[1] = system: Staphylococcus aureus; experiment: Antibacterial activity against Staphylococcus aureus strain St au 29213
How it was run: (§1)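 Broth microdilution MIC run to NCCLS standards: serial 2-fold dilutions in cation-adjusted Mueller–Hinton broth, inoculum ~5 × 10^5 CFU/mL, incubated 35 °C for 18–24 h. Trays were read by eye, and the MIC was taken as the lowest concentration giving complete growth inhibition (no visible turbidity).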

[2] = system: Pseudomonas aeruginosa; experiment: Antibacterial activity against Pseudomonas aeruginosa strain 27853; how it was run: as §1
[3] = system: Enterococcus faecalis; experiment: Antibacterial activity against Enterococcus faecalis strain 29212; how it was run: as §1
[4] = system: Escherichia coli; experiment: Antibacterial activity against Escherichia coli strain 25922; how it was run: as §1
[5] = system: Staphylococcus aureus; experiment: Antibacterial activity against Staphylococcus aureus strain St au 33591 MRSA; how it was run: as §1

SMILES | MIC [1] | MIC [2] | MIC [3] | MIC [4] | MIC [5]
O=C(O)c1cn(-c2ccc(O)cc2)c2cc(N3CC4CC3CN4)c(F)cc2c1=O (stereo not given) | 0.78 µg/mL (≈ 1.97 µM) | 6.25 µg/mL (≈ 15.8 µM) | 12.5 µg/mL (≈ 31.6 µM) | 1.56 µg/mL (≈ 3.95 µM) | 0.78 µg/mL (≈ 1.97 µM)
N[C@@H]1CN(c2cc3c(cc2F)c(=O)c(C(=O)O)cn3-c2ccc(O)cc2)CC12CC2 | 0.2 µg/mL (≈ 0.488 µM) | 1.56 µg/mL (≈ 3.81 µM) | 0.78 µg/mL (≈ 1.91 µM) | 0.2 µg/mL (≈ 0.488 µM) | 0.1 µg/mL (≈ 0.244 µM)
O=C(O)c1cn(-c2ccc(O)cc2)c2nc(N3CC4CCCNC4C3)c(F)cc2c1=O (stereo not given) | 0.4 µg/mL (≈ 0.942 µM) | 1.56 µg/mL (≈ 3.68 µM) | 3.13 µg/mL (≈ 7.37 µM) | 1.56 µg/mL (≈ 3.68 µM) | 0.4 µg/mL (≈ 0.942 µM)
C[C@H]1CN(c2nc3c(cc2F)c(=O)c(C(=O)O)cn3-c2ccc(O)cc2)C[C@H]1N | 0.4 µg/mL (≈ 1 µM) | 0.78 µg/mL (≈ 1.96 µM) | 1.56 µg/mL (≈ 3.92 µM) | 0.4 µg/mL (≈ 1 µM) | 0.4 µg/mL (≈ 1 µM)
N[C@@H]1CCC[C@@H]2CN(c3cc4c(cc3F)c(=O)c(C(=O)O)cn4-c3ccc(O)cc3)C[C@@H]21 | 0.2 µg/mL (≈ 0.457 µM) | 12.5 µg/mL (≈ 28.6 µM) | 1.56 µg/mL (≈ 3.57 µM) | 3.13 µg/mL (≈ 7.15 µM) | 0.2 µg/mL (≈ 0.457 µM)
NCC1CCN(c2nc3c(cc2F)c(=O)c(C(=O)O)cn3-c2ccc(O)cc2)C1 (stereo not given) | 0.4 µg/mL (≈ 1 µM) | 6.25 µg/mL (≈ 15.7 µM) | 3.13 µg/mL (≈ 7.86 µM) | 3.13 µg/mL (≈ 7.86 µM) | 1.56 µg/mL (≈ 3.92 µM)
C[C@H](N)[C@@H]1CCN(c2nc3c(cc2F)c(=O)c(C(=O)O)cn3-c2ccc(O)cc2)C1 | 1.56 µg/mL (≈ 3.78 µM) | 12.5 µg/mL (≈ 30.3 µM) | 6.25 µg/mL (≈ 15.2 µM) | 1.56 µg/mL (≈ 3.78 µM) | 1.56 µg/mL (≈ 3.78 µM)
NC1CCN(c2cc3c(cc2F)c(=O)c(C(=O)O)cn3-c2ccc(O)cc2)C1 (stereo not given) | 0.4 µg/mL (≈ 1.04 µM) | 1.56 µg/mL (≈ 4.07 µM) | 3.13 µg/mL (≈ 8.16 µM) | 0.4 µg/mL (≈ 1.04 µM) | 0.4 µg/mL (≈ 1.04 µM)
COc1c(N2CC3CC2CN3)c(F)cc2c(=O)c(C(=O)O)cn(-c3ccc(O)cc3)c12 (stereo not given) | 6.25 µg/mL (≈ 14.7 µM) | 12.5 µg/mL (≈ 29.4 µM) | > 50 µg/mL | 6.25 µg/mL (≈ 14.7 µM) | 3.13 µg/mL (≈ 7.36 µM)
CN1CCN(c2nc3c(cc2F)c(=O)c(C(=O)O)cn3-c2ccc(O)cc2)CC1 | 0.2 µg/mL (≈ 0.502 µM) | 3.13 µg/mL (≈ 7.86 µM) | 1.56 µg/mL (≈ 3.92 µM) | 0.05 µg/mL (≈ 0.126 µM) | 0.2 µg/mL (≈ 0.502 µM)
C[C@@H](N)[C@H]1CCN(c2nc3c(cc2F)c(=O)c(C(=O)O)cn3-c2ccc(O)cc2)C1 | 1.56 µg/mL (≈ 3.78 µM) | 12.5 µg/mL (≈ 30.3 µM) | 12.5 µg/mL (≈ 30.3 µM) | 6.25 µg/mL (≈ 15.2 µM) | 1.56 µg/mL (≈ 3.78 µM)
N[C@H]1CN(c2nc3c(cc2F)c(=O)c(C(=O)O)cn3-c2ccc(O)cc2)CC12CC2 | 0.2 µg/mL (≈ 0.487 µM) | 0.78 µg/mL (≈ 1.9 µM) | 0.78 µg/mL (≈ 1.9 µM) | 0.2 µg/mL (≈ 0.487 µM) | 0.4 µg/mL (≈ 0.975 µM)
COc1c(N2CCC(CN)C2)c(F)cc2c(=O)c(C(=O)O)cn(-c3ccc(O)cc3)c12 (stereo not given) | 3.13 µg/mL (≈ 7.32 µM) | 50 µg/mL (≈ 117 µM) | 25 µg/mL (≈ 58.5 µM) | 6.25 µg/mL (≈ 14.6 µM) | 3.13 µg/mL (≈ 7.32 µM)
COc1c(N2CCN(C)CC2)c(F)cc2c(=O)c(C(=O)O)cn(-c3ccc(O)cc3)c12 | 0.4 µg/mL (≈ 0.936 µM) | 3.13 µg/mL (≈ 7.32 µM) | 3.13 µg/mL (≈ 7.32 µM) | 0.1 µg/mL (≈ 0.234 µM) | 0.4 µg/mL (≈ 0.936 µM)
COc1c(N2CCC(N)C2)c(F)cc2c(=O)c(C(=O)O)cn(-c3ccc(O)cc3)c12 (stereo not given) | 1.56 µg/mL (≈ 3.77 µM) | 6.25 µg/mL (≈ 15.1 µM) | 25 µg/mL (≈ 60.5 µM) | 1.56 µg/mL (≈ 3.77 µM) | 1.56 µg/mL (≈ 3.77 µM)
COc1c(N2CCNCC2)c(F)cc2c(=O)c(C(=O)O)cn(-c3ccc(O)cc3)c12 | 0.2 µg/mL (≈ 0.484 µM) | 6.25 µg/mL (≈ 15.1 µM) | 25 µg/mL (≈ 60.5 µM) | 0.78 µg/mL (≈ 1.89 µM) | 0.4 µg/mL (≈ 0.968 µM)
C[C@@H]1CN(c2cc3c(cc2F)c(=O)c(C(=O)O)cn3-c2ccc(O)cc2)C[C@H]1N | 0.2 µg/mL (≈ 0.503 µM) | 1.56 µg/mL (≈ 3.93 µM) | 1.56 µg/mL (≈ 3.93 µM) | 0.2 µg/mL (≈ 0.503 µM) | 0.2 µg/mL (≈ 0.503 µM)
COc1c(N2CC3CCCNC3C2)c(F)cc2c(=O)c(C(=O)O)cn(-c3ccc(O)cc3)c12 (stereo not given) | 0.78 µg/mL (≈ 1.72 µM) | 6.25 µg/mL (≈ 13.8 µM) | 12.5 µg/mL (≈ 27.6 µM) | 1.56 µg/mL (≈ 3.44 µM) | 0.78 µg/mL (≈ 1.72 µM)
C[C@@H]1CN(c2nc3c(cc2F)c(=O)c(C(=O)O)cn3-c2ccc(O)cc2)C[C@H](C)N1 | 3.13 µg/mL (≈ 7.59 µM) | 6.25 µg/mL (≈ 15.2 µM) | 12.5 µg/mL (≈ 30.3 µM) | 0.4 µg/mL (≈ 0.97 µM) | 6.25 µg/mL (≈ 15.2 µM)
COc1c(N2C[C@@H]3[C@@H](N)[C@@H]3C2)c(F)cc2c(=O)c(C(=O)O)cn(-c3ccc(O)cc3)c12 | 0.1 µg/mL (≈ 0.235 µM) | 1.56 µg/mL (≈ 3.67 µM) | 1.56 µg/mL (≈ 3.67 µM) | 0.1 µg/mL (≈ 0.235 µM) | 0.1 µg/mL (≈ 0.235 µM)
O=C(O)c1cn(-c2ccc(O)cc2)c2nc(N3CC4CC3CN4)c(F)cc2c1=O (stereo not given) | 1.56 µg/mL (≈ 3.94 µM) | 3.13 µg/mL (≈ 7.9 µM) | > 50 µg/mL | 1.56 µg/mL (≈ 3.94 µM) | 3.13 µg/mL (≈ 7.9 µM)
O=C(O)c1cn(-c2ccc(O)cc2)c2nc(N3CCNCC3)c(F)cc2c1=O | 1.56 µg/mL (≈ 4.06 µM) | 3.13 µg/mL (≈ 8.14 µM) | 12.5 µg/mL (≈ 32.5 µM) | 1.56 µg/mL (≈ 4.06 µM) | 1.56 µg/mL (≈ 4.06 µM)
COc1c(N2C[C@@H](C)[C@H](C)C2)c(F)cc2c(=O)c(C(=O)O)cn(-c3ccc(O)cc3)c12 | 0.78 µg/mL (≈ 1.83 µM) | 6.25 µg/mL (≈ 14.7 µM) | 12.5 µg/mL (≈ 29.3 µM) | 0.78 µg/mL (≈ 1.83 µM) | 0.78 µg/mL (≈ 1.83 µM)
